From article PMC3480199 (Journal of medicinal chemistry, 2012) come the findings set out here.

Like-named read-outs stand apart in the source and are kept apart here.

For data set [1], the target named is T1, human mitochondrial MetRS (Homo sapiens, UniProt Q96GW9).
T1 sequence (Q96GW9 30-593): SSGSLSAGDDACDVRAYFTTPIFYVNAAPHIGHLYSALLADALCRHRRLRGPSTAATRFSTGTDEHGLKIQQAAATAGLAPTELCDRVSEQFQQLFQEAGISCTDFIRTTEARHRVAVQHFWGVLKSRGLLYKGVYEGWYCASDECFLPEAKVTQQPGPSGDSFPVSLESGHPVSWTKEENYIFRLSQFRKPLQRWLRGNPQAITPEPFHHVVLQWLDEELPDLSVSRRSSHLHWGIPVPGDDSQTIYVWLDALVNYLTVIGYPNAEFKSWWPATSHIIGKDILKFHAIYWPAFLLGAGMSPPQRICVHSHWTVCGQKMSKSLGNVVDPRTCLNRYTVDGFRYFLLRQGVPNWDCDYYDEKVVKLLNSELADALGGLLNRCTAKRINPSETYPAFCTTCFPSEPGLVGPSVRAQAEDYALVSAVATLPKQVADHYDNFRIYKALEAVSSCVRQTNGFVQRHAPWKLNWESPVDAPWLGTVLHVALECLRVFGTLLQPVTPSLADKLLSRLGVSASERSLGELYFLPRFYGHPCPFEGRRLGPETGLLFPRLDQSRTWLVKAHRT
Briefly: Human mitochondrial methionyl-tRNA synthetase aminoacylation assay. The class given is biochemical. The method in brief:
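Recombinant enzyme (20 nM) preincubated 15 min with 12 serial two-fold dilutions of test compound in 50 mM Tris-HCl pH 8.0, 2.5 mM MgCl2, 2.5 mM KCl, 0.2 mM spermine, 0.2 mg/mL BSA, 2.5 mM DTT, 1 U/mL pyrophosphatase. Started with 200 μg/mL E. coli tRNA, 2.5 mM ATP, 250 nM [3H]methionine; 120 min, 37°C. Filtered, TCA-washed, scintillation-counted in quadruplicate; IC50 by sigmoidal nonlinear regression.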

Data set [2] deals with CRL-8155 human lymphoblast cell line. Briefly: Mammalian cell growth inhibition assay. The settings on record: CRL8155, 48 h, read-out: CRL-8155 IC50. The class given is cell-based.
Data set [3] relates to MDR1-MDCKII cells. The settings on record: dog, MDCK-MDR1, 60 min, 3 μM.
Data set [4] has as its system T. brucei cells. Briefly: Protein synthesis inhibition assay. The class given is cell-based, Trypanosoma brucei. The settings on record: 4 h, concentrations 1 to 16 times the 48 hour EC50. The method in brief:
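Mid-log bloodstream-form T. brucei (5×10^5 cells/well) in HMI-9 medium, given test compound in triplicate and preincubated 15 min, with a no-drug control on each plate. Cells cultured with 3H-histidine; filters counted by scintillation.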

For data set [5], the system named is MDR1-MDCKII cells. Briefly: MDR1-MDCKII assay. The following applies: 3 μM.
Data set [6] concerns T. brucei rhodesiense. The experiment in a line: Efficacy studies in mice. Format: in vivo. The settings on record: 50 mg/kg oral every 12 h for 4 days.

For the molecule `COc1cc(Cl)cc(CNCCCNC(=O)Nc2ccsc2)c1` [Compound 27, 1-[3-(3-Chloro-5-methoxy-benzylamino)-propyl]-3-thiophen-3-yl-urea], the IC50 (commonly the midpoint of a concentration-inhibition curve) in data set [1] came out at 6.59 µM; in data set [2], 22 µM.
Regarding `CC(C)NCC(O)COc1cccc2ccccc12` (stereo not shown) [Propranolol], the “AQ (typical control value)” value in data set [3] is recorded as less than 0.5.
As for `C[C@@H]1C[C@@H]([C@H](O)CC2CC(=O)NC(=O)C2)C(=O)[C@@H](C)C1` [cycloheximide], the “Incorporation of 3H-amino acid into proteins” value (shortened to “Incorporation”) in data set [4] is listed as “dose dependent decrease”.
Consider `CC(C)CN(C[C@@H](O)[C@H](Cc1ccccc1)NC(=O)O[C@H]1CCOC1)S(=O)(=O)c1ccc(N)cc1` [Amprenavir], for which the “AQ (typical control value)” value in data set [5] is recorded as more than 0.5.
Take `O=C(NCCCNCc1cc(Cl)cc(Cl)c1)Nc1ccccc1O` [Compound 16]: the IC50 is 3.72 µM in data set [1] and more than 20 µM in data set [2].
For `NCCCC(N)(C(=O)O)C(F)F` (stereo not shown) [DFMO, difluoromethylornithine], in data set [4], the “Incorporation” value is “did not result in a dose dependent decrease”.
With `O=C(NCCCNCc1cc(Cl)cc(Cl)c1)Nc1ccccc1` [Compound 2, 1-(3-(3,5-Dichlorobenzylamino)propyl)-3-phenylurea], the IC50 is more than 10 µM in data set [1] and 12 µM in data set [2]. Besides, the “Selectivity Index Human IC50 / T. brucei IC50” value in data set [1] (human mitochondrial MetRS IC50 over T. brucei MetRS IC50) is reported as more than 175.
Take `O=C(NCCCNCc1cc(Cl)cc(Cl)c1)Nc1ccsc1` [Compound 26, 1-[3-(3,5-Dichloro-benzylamino)-propyl]-3-thiophen-3-yl-urea]: the IC50 in data set [1] was determined as 4.35 µM; in data set [2], 12 µM. In data set [6], the Extension of survival was determined as 1 days. The “Toxicity in treated mice” value in data set [6] was “No toxicity”. Also, the “Incorporation” value in data set [4] is “dose dependent decrease”.
Regarding `O=C(NCCCNCc1cc(Cl)cc(Cl)c1)Nc1cccc(F)c1` [Compound 18], the values for the IC50 in data set [1] and in data set [2] were 4.25 µM and 43.2 µM, respectively.
As for `O=C(NCCCNCc1cc(Cl)cc(Cl)c1)Nc1cccs1` [Compound 28], the IC50 in data set [1] was determined as 3.06 µM; in data set [2], 9.5 µM.
Taken in the same sequence, the figures for `COc1cc(Cl)cc(CNCCCNC(=O)Nc2ccccc2)c1` [Compound 4] were 8.35 µM and 20 µM.
For `O=C(NCCCNCc1cc(Cl)cc(Cl)c1)Nc1cccc(O)c1` [Compound 17], the IC50 came out at 5.43 µM in data set [1] and 12 µM in data set [2].
In the case of `Oc1cc(NCCCNCc2cc(Cl)cc(Cl)c2)nc2ccccc12` [Compound 1], the “Incorporation” value in data set [4] was “dose dependent decrease”.
